Assay results reported in ChEMBL document CHEMBL4251706, “Elimination of HIV-1 Latently Infected Cells by Gnidimacrin and a Selective HDAC Inhibitor” (ACS Med Chem Lett, 2018).
Calls of active or inactive are those of the source. The rule behind the calls is not given here.

Columns and labels:
[1] = Selectivity index, ratio of CC50 for human U937 cells to EC50 for reactivation of latent HIV1 infected in human U1 cells; conditions: U937 cells (CC50) and latent HIV-1 infected U1 cells (EC50)
PBMC [2] = assay: Induction of IFNgamma1 production in human PBMC at 20 pM after 2 days in presence of 1 uM HDAC inhibitor TPB by ELISA (reference value: 27 pg/ml); format: cell-based; conditions: 48 h
PBMC [3] = assay: Induction of IFNgamma1 production in human PBMC at 20 pM after 2 days by ELISA (reference value: 29 pg/ml); format: cell-based; conditions: 48 h
PBMC [4] = assay: Induction of IFNgamma1 production in human PBMC at 2000 pM after 2 days in presence of 3 uM HDAC inhibitor TPB by ELISA (reference value: 26 pg/ml); format: cell-based; conditions: 48 h, 0.002 µM
[5] = system: Human immunodeficiency virus 1; assay: Synergistic reactivation of latent HIV1 infected in human PBMC assessed as reduction in HIV1 DNA at 20 pM after 6 days in presence of HDAC inhibitor TPB by SYBR green dye based RT-PCR analysis relative to control; format: functional
[6] = system: Human immunodeficiency virus 1; assay: Synergistic reactivation of latent HIV1 infected in human U1 cells/uninfected U937 cell mixture assessed as p24 level at 26 pM supplemented with fresh medium containing compound every 3 days for 18 days measured at day 6 post dose in presence of HDAC inhibitor TPyB by ELISA; format: functional
Method in brief: (§1)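 U1 and U937 cells mixed 1:4 (1x10^5 cells/ml) with LRA(s) (GM 26 pM, TPyB 0.57 µM) or DMSO, plus T20 1 µg/ml, for 18 days. p24 in supernatant read by ELISA every 3 days, after which medium with compound was renewed and cells reset to 1x10^5/ml. At day 18, part of the cells got GM 129 pM for 72 h and were read on day 21.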

[7] = Cytotoxicity against human Jurkat cells assessed as reduction in cell viability after 72 hrs by CellTiter-Glo luminescent cell viability assay; format: cell-based
[8] = system: Human immunodeficiency virus 1; assay: Synergistic reactivation of latent HIV1 infected in human U1 cells assessed as increase in p24 production after 48 hrs in presenc of HDAC inhibitor TPB by ELISA relative to vorinostat; format: functional
PBMC [9] = assay: Induction of IFNgamma1 production in human PBMC at 2000 pM after 2 days in presence of 1 uM HDAC inhibitor TPB by ELISA (reference value: 27 pg/ml); format: cell-based; conditions: 48 h, 0.002 µM
PBMC [10] = assay: Induction of T-cell activation in human PBMC assessed as increase in CD69 expression at 3 nM measured after 1 day in presence of HDAC inhibitor vorinostat by flow cytometric method; format: cell-based; conditions: 24 h, 0.003 µM
[11] = system: Human immunodeficiency virus 1; assay: (§2) Reactivation of latent HIV1 infected in human U1 cells/uninfected U937 cell mixture assessed as reduction in proviral DNA level at 26 pM supplemented with fresh medium containing compound every 3 days for 18 days measured post last dose by PCR analysis; format: functional, organism-based
Method in brief: (§3)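 Cells from the 18-day U1/U937 (1:4) co-culture with LRA(s) or DMSO plus T20 were tested for proviral DNA by PCR of HIV-1 pol (200 bp, 30 cycles), with B2M (779 bp, 25 cycles) as internal control. Products run on 2% agarose and quantified by densitometry; values are ratios of treated to DMSO.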

[12] = system: Human immunodeficiency virus 1; assay: Synergistic reactivation of latent HIV1 infected in human U1 cells/uninfected U937 cell mixture assessed as increase in p24 production at 26 pM supplemented with fresh medium containing compound every 3 days for 18 days and subsequent dosing at 129 pM at day 18 post dose measured on day 21 in presence of HDAC inhibitor TPyB by ELISA; format: functional, organism-based; method in brief: as §1
PBMC [13] = assay: Induction of IFNgamma1 production in human PBMC at 20 pM after 2 days in presence of 3 uM HDAC inhibitor TPB by ELISA (reference value: 26 pg/ml); format: cell-based; conditions: 48 h
[14] = system: Human immunodeficiency virus 1; assay: Synergistic reactivation of latent HIV1 infected in human J-Lat A2 cells assessed as increase in GFP positive cells after 72 hrs in presence of HDAC inhibitor TPB by flow cytometric analysis relative to control; format: functional
Method in brief: (§4)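 J-Lat (A2) cells express GFP on latent HIV-1 activation; 1x10^6 cells/well incubated with LRA(s), alone or in pairs (HDAC inhibitor TPB 0.3 µM or TPyB 1.0 µM), at 37 °C for 72 h; GFP+ cell frequency by flow cytometry; two independent experiments, one-tailed t-test.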

[15] = system: Human immunodeficiency virus 1; assay: Synergistic reactivation of latent HIV1 infected in human U1 cells assessed as increase in p24 production after 48 hrs in presence of HDAC inhibitor TPB by ELISA; format: functional, organism-based; conditions: Human immunodeficiency virus 1, U1, 48 h
[16] = system: Human immunodeficiency virus 1; assay: Reactivation of latent HIV1 infected in human U1 cells/uninfected U937 cell mixture assessed as increase in p24 production at 26 pM supplemented with fresh medium containing compound every 3 days for 18 days measured at day 9 post dose by ELISA; format: functional, organism-based; method in brief: as §1
[17] = Cytotoxicity against human J-Lat (A2) cells assessed as effect on cell viability at 80 pM after 72 hrs by flow cytometric analysis; format: cell-based
Method in brief: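 J-Lat (A2) cells, 1x10^6 cells/well, exposed to LRA(s) at 37 °C for 72 h; percent viable cells read by flow cytometry, two independent experiments.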

[18] = system: Human immunodeficiency virus 1; assay: Reactivation of latent HIV1 infected in human U1 cells/uninfected U937 cell mixture assessed as p24 level at 26 pM supplemented with fresh medium containing compound every 3 days for 18 days measured at day 18 post dose by ELISA; format: functional; method in brief: as §1
[19] = system: Human immunodeficiency virus 1; assay: Synergistic reactivation of latent HIV1 infected in human U1 cells/uninfected U937 cell mixture assessed as increase in p24 production at 26 pM supplemented with fresh medium containing compound every 3 days for 18 days measured at day 6 post dose in presence of HDAC inhibitor TPyB by ELISA; format: functional, organism-based; method in brief: as §1
[20] = system: Human immunodeficiency virus 1; assay: Reactivation of latent HIV1 infected in human J-Lat A2 cells assessed as increase in GFP positive cells at 80 pM after 72 hrs by flow cytometric analysis relative to control; format: functional; method in brief: as §4
[21] = system: Human immunodeficiency virus 1; assay: as §2, with “Synergistic reactivation” for “Reactivation”, “dose in presence of HDAC inhibitor TPyB” for “dose”, “analysis relative to control” for “analysis”; format: functional; method in brief: as §3
PBMC [22] = assay: Induction of IFNgamma1 production in human PBMC at 2000 pM after 2 days by ELISA (reference value: 29 pg/ml); format: cell-based; conditions: 48 h, 0.002 µM
PBMC [23] = assay: Induction of IFNgamma1 production in human PBMC at 2000 pM after 2 days in presence of 0.3 uM HDAC inhibitor SAHA by ELISA (reference value: 25 pg/ml); format: cell-based; conditions: 48 h, 0.002 µM
[24] = system: Human immunodeficiency virus 1; assay: Ratio of EC50 for reactivation of latent HIV1 infected in human U1 cells to EC50 for synergistic reactivation of latent HIV1 infected in human U1 cells in presence of HDAC inhibitor TPB; format: functional
[25] = system: Human immunodeficiency virus 1; assay: Reactivation of latent HIV1 infected in human U1 cells assessed as increase in p24 production after 48 hrs by ELISA; format: functional, organism-based
[26] = system: Human immunodeficiency virus 1; assay: Synergistic reactivation of latent HIV1 infected in human PBMC assessed as reduction in frequency of HIV1 latently infected CD4+ cells at 20 pM preincubated for 6 days followed by PHA-stimulation measured after 48 hrs in presence of HDAC inhibitor TPB by ELISA; format: functional
PBMC [27] = assay: Induction of IFNgamma1 production in human PBMC at 20 pM after 2 days in presence of 0.3 uM HDAC inhibitor SAHA by ELISA (reference value: 25 pg/ml); format: cell-based; conditions: 48 h
PBMC [28] = assay: Induction of T-cell activation in human PBMC assessed as increase in CD69 expression at 3 nM measured after 1 day in presence of HDAC inhibitor TPyB by flow cytometric method; format: cell-based; conditions: 24 h, 0.003 µM
[29] = system: Human immunodeficiency virus 1; assay: Reactivation of latent HIV1 infected in human U1 cells/uninfected U937 cell mixture assessed as increase in p24 production at 26 pM supplemented with fresh medium containing compound every 3 days for 18 days and subsequent dosing at 129 pM at day 18 post dose measured on day 21 by ELISA; format: functional, organism-based; method in brief: as §1
[30] = system: Human immunodeficiency virus 1; assay: Reactivation of latent HIV1 infected in human U1 cells assessed as increase in p24 production after 48 hrs by ELISA relative to vorinostat; format: functional
Method in brief: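 U1 cells at 2x10^5 cells/ml incubated with a range of concentrations at 37 °C for 48 h. Supernatant p24 measured by HIV p24 ELISA. EC50 ± SD derived from 3 independent experiments.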

[31] = Cytotoxicity against human U937 cells assessed as reduction in cell viability after 48 hrs by CellTiter-Glo luminescent cell viability assay; format: cell-based, U-937
Method in brief: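 U937 cells (HIV-1-negative parental line of U1) at 2x10^5 cells/ml exposed to a range of concentrations for 48 h at 37 °C. Viability read by CellTiter-Glo luminescence. CC50 ± SD derived from 3 independent experiments.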

[32] = biological target: Histone deacetylase 3/Nuclear receptor corepressor 2 (HDAC3/NCoR2) (Homo sapiens) (UniProt O15379+Q9Y618); assay: Inhibition of full length human C-terminal His-tagged HDAC3/N-terminal GST-tagged NCOR2 (395 to 489 residues) expressed in baculovirus infected Sf9 insect cells using substrate measured after 60 mins by colorimetric method
[33] = Cytotoxicity against human J-Lat (A2) cells assessed as effect on cell viability at 0.3 uM after 72 hrs by flow cytometric analysis; format: cell-based
Method in brief: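 J-Lat (A2) cells, 1x10^6 cells/well, incubated with the test agent at 37 °C for 72 h. GFP-expressing cells and percent viable cells measured by flow cytometry. Two independent experiments.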

PBMC [34] = assay: Induction of IFNgamma1 production in human PBMC at 3 uM after 2 days by ELISA; format: cell-based; conditions: 48 h
[35] = Human immunodeficiency virus 1, U1, 48 h, read-out: EC50

C=C(C)[C@@]12C[C@@H](COC(=O)c3ccccc3)[C@@]34OC5(O[C@@H]1[C@@H]3[C@@H]1O[C@]1(CO)[C@@H](O)[C@@]1(O)[C@H]4[C@H]([C@H](C)[C@@H]1OC(=O)c1ccccc1)[C@H](C)CCCCCC[C@H]5O)O2 [GNIDIMACRIN]
selectivity ratio [1]: 260000 to 750000
Activity (PBMC [2]): 34 pg/mL
Activity (PBMC [3]): 35 pg/mL
Activity (PBMC [4]): 42 pg/mL
fold change (FC) [5]: 1.8
Activity [6]: 12 pg/mL
CC50 at 72 h [7]: 5.3 µM
fold change (FC) [8]: 13.8
Activity (PBMC [9]): 47 pg/mL
Activity (PBMC [10]): Toxic
Activity [11]: Active
Activity [12]: inactive
Activity (PBMC [13]): 32 pg/mL
Activity [14]: 21%
EC50 [15]: 5.6 pM
Activity [16]: Active
Activity [17]: Non-Toxic
Activity [18]: 49 pg/mL
Activity [19]: Active
Activity [20]: >5%
fold change (FC) [21]: 10
Activity (PBMC [22]): 164 pg/mL
Activity (PBMC [23]): 39 pg/mL
Ratio EC50 [24]: >3
EC50 [25, 35]: 0.018 nM
fold change (FC) [26]: >3
Activity (PBMC [27]): 30 pg/mL
Activity (PBMC [28]): Toxic
Activity [29]: inactive
fold change (FC) [30]: 12.3
CC50 at 48 h [31]: 4.2 to 4.8 µM

Nc1ccc(F)cc1NC(=O)c1ccc(CNC(=O)/C=C/c2cccnc2)cc1
selectivity ratio [1]: 3.6
EC50 [25, 35]: 1400 nM
fold change (FC) [30]: 1.5
CC50 at 48 h [31]: 5 µM

Nc1cc(F)ccc1NC(=O)/C=C/c1cnn(C/C=C/c2ccccc2)c1
inhibition [32]: Active
EC50 ([25]; u1): Not Active
fold change (FC) [30]: 0

CC(=O)Nc1ccc(C(=O)Nc2cc(-c3cccs3)ccc2N)cc1
CC50 at 72 h [7]: 12.6 µM
Activity [33]: Non-Toxic
EC50 [25, 35]: 930 nM
Activity (PBMC [34]): Non-Toxic
fold change (FC) [30]: 1.4
CC50 at 48 h [31]: 14 µM
